# Test results reported in ChEMBL document CHEMBL2040780, “Antiarrhythmic properties of phenylpiperazine derivatives of phenytoin with α₁-adrenoceptor affinities” (Bioorg Med Chem, 2012).
# Activity calls are given as the source filed them. The rule behind the calls is not given here.
# What was measured:
# [1] = system: Rattus norvegicus; assay: Cardiotoxicity in Wistar rat assessed as effect on P-Q interval at 10 mg/kg, iv after 15 mins; assay type: toxicity, organism-based; design: dose 10 mg/kg, route intravenous; settings: in vivo, 0.25 h
# Procedure, shortened: (§1)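 Male Wistar rats (180–250 g), anaesthetised with thiopental 60 mg/kg ip. Standard lead II ECG recorded at 50 mm/s just before dosing and at 1, 5 and 15 min after. Heart rate and P–Q, Q–T and QRS intervals were read. n=6 per group, mean ± SEM, one-way ANOVA.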
# [2] = system: Rattus norvegicus; assay: Cardiotoxicity in Wistar rat assessed as effect on QRS interval at 10 mg/kg, iv after 15 mins; assay type: toxicity, organism-based; design: dose 10 mg/kg, route intravenous; settings: in vivo, 0.25 h; procedure, shortened: as §1
# [3] = system: Rattus norvegicus; assay: Antiarrhythmic activity in Wistar rat assessed as effect on heart beat at 10 mg/kg, iv after 15 mins; assay type: functional; procedure, shortened: as §1
# [4] = system: Rattus norvegicus; assay: Antiarrhythmic activity in Wistar rat assessed as protection against adrenaline-induced bigeminy at 2.5 to 10 mg/kg, iv administered 15 mins prior to adrenaline-challenge; assay type: functional, organism-based; settings: Heart
# Procedure, shortened: (§2)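 Szekeres model in male Wistar rats anaesthetised with thiopental (60 mg/kg ip). Test compound given iv in water (2.5–10 mg/kg) 15 min before adrenaline 20 µg/kg iv. Scored for extrasystoles, bigeminy and mortality; activity means no premature beats and inhibited arrhythmia versus controls.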
# [5] = system: Rattus norvegicus; assay: Hypotensive activity in normotensive Wistar rat assessed as decrease in diastolic blood pressure at 2.5 to 10 mg/kg, iv after 1 min measured up to 60 mins; assay type: organism-based, Artery; design: dose 2.5-10 mg/kg, route intravenous; settings: in vivo
# Procedure, shortened: (§3)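 Right carotid artery cannulated with heparin-saline-filled tubing for blood pressure recording. After 5 min stabilisation, compound injected iv into the caudal vein (2.5–10 mg/kg, 1 ml/kg). Systolic and diastolic pressure followed for 60 min. n=6 per group, mean ± SEM, one-way ANOVA.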
# [6] = system: Rattus norvegicus; assay: Cardiotoxicity in Wistar rat assessed as effect on Q-T interval at 10 mg/kg, iv after 15 mins; assay type: toxicity, organism-based; design: dose 10 mg/kg, route intravenous; settings: in vivo, 0.25 h; procedure, shortened: as §1
# [7] = system: Rattus norvegicus; assay: Antiarrhythmic activity in Wistar rat assessed as effect on heart beat at 10 mg/kg, iv after 1 min; assay type: functional; procedure, shortened: as §1
# [8] = system: Rattus norvegicus; assay: Hypotensive activity in normotensive Wistar rat assessed as decrease in diastolic blood pressure at 2.5 to 10 mg/kg, iv at 1 min; assay type: organism-based, Artery; design: dose 2.5-10 mg/kg, route intravenous; settings: in vivo; procedure, shortened: as §3
# [9] = system: Rattus norvegicus; assay: Antiarrhythmic activity in Wistar rat assessed as effect on heart beat at 10 mg/kg, iv after 5 mins; assay type: functional; procedure, shortened: as §1
# [10] = system: Rattus norvegicus; assay: Antiarrhythmic activity in Wistar rat assessed as protection against adrenaline-induced extrasystoles at 2.5 to 10 mg/kg, iv administered 15 mins prior to adrenaline-challenge; assay type: functional, organism-based; settings: Heart; procedure, shortened: as §2
# [11] = system: Rattus norvegicus; assay: Cardiotoxicity in Wistar rat assessed as effect on P-Q interval at 10 mg/kg, iv after 5 mins; assay type: toxicity, organism-based; design: dose 10 mg/kg, route intravenous; settings: in vivo; procedure, shortened: as §1
# [12] = system: Rattus norvegicus; assay: Hypotensive activity in normotensive Wistar rat assessed as decrease in systolic blood pressure at 2.5 to 10 mg/kg, iv after 1 min measured up to 60 mins; assay type: organism-based, Artery; design: dose 2.5-10 mg/kg, route intravenous; settings: in vivo; procedure, shortened: as §3
# [13] = system: Rattus norvegicus; assay: Antiarrhythmic activity in barium chloride-induced Wistar rat arrhythmia model assessed as protection against mortality at 2.5 to 10 mg/kg, iv administered 15 mins prior to barium chloride-challenge; assay type: functional, organism-based; settings: Heart
# Procedure, shortened: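 Szekeres model in male Wistar rats. Activity is gradual disappearance of arrhythmia with restored sinus rhythm; protection against disturbances and death scored. Groups of 6 animals.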
# [14] = system: Rattus norvegicus; assay: Cardiotoxicity in Wistar rat assessed as effect on QRS interval at 10 mg/kg, iv after 5 mins; assay type: toxicity, organism-based; design: dose 10 mg/kg, route intravenous; settings: in vivo; procedure, shortened: as §1
# [15] = system: Rattus norvegicus; assay: Hypotensive activity in normotensive Wistar rat assessed as decrease in systolic blood pressure at 2.5 to 10 mg/kg, iv at 1 min; assay type: organism-based, Artery; design: dose 2.5-10 mg/kg, route intravenous; settings: in vivo; procedure, shortened: as §3
# [16] = system: Rattus norvegicus; assay: Antiarrhythmic activity in iv dosed Wistar rat assessed as protection against adrenaline-induced arrhythmia administered 15 mins prior to adrenaline-challenge; assay type: functional; settings: Heart; procedure, shortened: as §2
# [17] = system: Rattus norvegicus; assay: Cardiotoxicity in Wistar rat assessed as effect on Q-T interval at 10 mg/kg, iv after 1 min; assay type: toxicity, organism-based; design: dose 10 mg/kg, route intravenous; settings: in vivo; procedure, shortened: as §1
# [18] = biological target: T1, Adrenergic receptor alpha-1 (Rattus norvegicus, UniProt P15823+P23944+P43140); assay: Displacement of [3H]prazosin from alpha1 adrenoceptor in rat cerebral cortex after 30 mins by microbeta scintillation counting; assay type: tissue-based
# T1 sequence (P15823 whole entry): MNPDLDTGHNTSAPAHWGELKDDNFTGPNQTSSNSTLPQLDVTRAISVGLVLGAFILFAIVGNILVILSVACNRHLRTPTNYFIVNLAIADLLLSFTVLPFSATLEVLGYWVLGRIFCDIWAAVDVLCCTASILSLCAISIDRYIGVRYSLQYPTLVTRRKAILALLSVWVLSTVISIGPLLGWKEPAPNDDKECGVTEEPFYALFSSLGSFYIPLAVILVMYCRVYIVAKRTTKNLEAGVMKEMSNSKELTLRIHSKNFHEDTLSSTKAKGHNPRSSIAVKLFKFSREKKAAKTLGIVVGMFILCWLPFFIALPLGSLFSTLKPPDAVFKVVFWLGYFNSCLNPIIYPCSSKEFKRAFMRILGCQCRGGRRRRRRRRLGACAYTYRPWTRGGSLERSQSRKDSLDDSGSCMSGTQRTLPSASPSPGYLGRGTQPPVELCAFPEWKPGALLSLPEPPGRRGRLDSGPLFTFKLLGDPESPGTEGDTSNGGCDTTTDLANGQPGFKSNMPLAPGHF
# T1 sequence (P23944 whole entry): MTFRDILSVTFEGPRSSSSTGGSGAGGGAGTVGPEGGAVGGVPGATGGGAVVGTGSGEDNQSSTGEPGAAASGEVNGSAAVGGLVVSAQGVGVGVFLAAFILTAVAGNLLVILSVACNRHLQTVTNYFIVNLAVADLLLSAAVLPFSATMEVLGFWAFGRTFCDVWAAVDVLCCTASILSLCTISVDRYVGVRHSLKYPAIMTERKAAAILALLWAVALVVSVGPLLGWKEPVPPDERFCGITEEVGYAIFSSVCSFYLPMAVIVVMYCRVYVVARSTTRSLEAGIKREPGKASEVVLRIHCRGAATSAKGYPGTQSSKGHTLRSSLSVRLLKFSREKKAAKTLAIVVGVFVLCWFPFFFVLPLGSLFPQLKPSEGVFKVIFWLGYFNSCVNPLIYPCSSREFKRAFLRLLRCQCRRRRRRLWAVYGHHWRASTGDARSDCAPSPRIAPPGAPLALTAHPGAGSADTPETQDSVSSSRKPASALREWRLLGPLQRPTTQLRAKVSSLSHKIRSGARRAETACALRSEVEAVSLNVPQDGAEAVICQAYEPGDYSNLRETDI
# T1 sequence (P43140 whole entry): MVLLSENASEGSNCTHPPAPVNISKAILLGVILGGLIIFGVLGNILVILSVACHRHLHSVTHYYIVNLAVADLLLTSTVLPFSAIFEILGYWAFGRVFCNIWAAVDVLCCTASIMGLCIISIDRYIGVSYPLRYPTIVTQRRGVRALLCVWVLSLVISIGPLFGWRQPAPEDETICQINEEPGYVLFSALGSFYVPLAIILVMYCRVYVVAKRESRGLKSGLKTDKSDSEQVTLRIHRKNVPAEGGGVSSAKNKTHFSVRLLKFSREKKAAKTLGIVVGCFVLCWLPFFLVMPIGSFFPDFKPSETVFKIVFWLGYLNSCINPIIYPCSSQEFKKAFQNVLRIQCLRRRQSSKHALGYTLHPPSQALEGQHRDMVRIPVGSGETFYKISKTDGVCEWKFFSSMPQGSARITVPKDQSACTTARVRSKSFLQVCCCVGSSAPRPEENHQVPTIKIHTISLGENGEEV
# Procedure, shortened: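 Rat cerebral cortex homogenised in ice-cold 50 mM Tris-HCl (pH 7.6 at 25 °C), washed twice at 20000×g and resuspended at 10 mg wet weight/ml. Incubated with [3H]prazosin (19.5 Ci/mmol) and test compound for 30 min at 25 °C. Nonspecific binding defined with 10 µM phentolamine. GF/B filtration, scintillation counting, three-parameter logistic competition fit.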
# [19] = system: Rattus norvegicus; assay: Cardiotoxicity in Wistar rat assessed as effect on Q-T interval at 10 mg/kg, iv after 5 mins; assay type: toxicity, organism-based; design: dose 10 mg/kg, route intravenous; settings: in vivo; procedure, shortened: as §1
# [20] = system: Rattus norvegicus; assay: Cardiotoxicity in Wistar rat assessed as effect on P-Q interval at 10 mg/kg, iv after 1 min; assay type: toxicity, organism-based; design: dose 10 mg/kg, route intravenous; settings: in vivo; procedure, shortened: as §1
# [21] = system: Rattus norvegicus; assay: Cardiotoxicity in Wistar rat assessed as effect on QRS interval at 10 mg/kg, iv after 1 min; assay type: toxicity, organism-based; design: dose 10 mg/kg, route intravenous; settings: in vivo; procedure, shortened: as §1
structure (smiles),measurement,setting,value
COC(=O)CN1C(=O)N(CCCCN2CCN(c3ccccc3OC)CC2)C(c2ccccc2)(c2ccccc2)C1=O.Cl,Activity,[1],62.8 ms
same,Activity,[2],19.5 ms
same,Activity,[3],357.8 min⁻¹
same,Activity,[4],Active
same,Activity,[5],Non-toxic
same,Activity,[6],75.6 ms
same,Activity,[7],355.8 min⁻¹
same,Activity,[8],Toxic
same,Activity,[9],354.3 min⁻¹
same,Activity,[10],Active
same,Activity,[11],63.3 ms
same,Activity,[12],Non-toxic
same,Activity,[13],Active
same,Activity,[14],19.3 ms
same,Activity,[15],Toxic
same,ED50,[16],1.8 mg/kg
same,Activity,[17],74.6 ms
same,Ki,[18],25 nM
same,pKi,[18],7.6
same,Activity,[19],73.3 ms
same,Activity,[20],62.6 ms
same,Activity,[21],19.6 ms
